Measured values gathered from unrelated publications.
Protocols differ between the studies behind these lines.
Target: Dual specificity testis-specific protein kinase 1 (TESK1, Homo sapiens, UniProt Q15569)

| Compound | observed | method | tested at | remaining binding |
| --- | --- | --- | --- | --- |
| NS(=O)(=O)c1cc(NC(=O)Cc2ccccc2)ccc1Oc1cccc(Cl)c1 | cell-free assay | competition with immobilised ligand | 1 µM | 100% |
| COc1cnc(Nc2cccc(S(N)(=O)=O)c2)nc1N1CCN(c2ccccc2)CC1 | binding | competition with immobilised ligand | 1 µM | 100% |
| N[C@H]1CCN(c2nccc(-c3cnn4ncccc34)n2)C1 | binding |  | 1 µM | 86% |
| Cc1c[nH]c2nccc(Oc3c(F)cc(Nc4cc(Cl)nc(N)n4)cc3F)c12 | cell-free assay | competition with immobilised ligand | 0.1 µM | 100% |
| c1cnn2ncc(-c3ccnc(N4CCC45COC5)n3)c2c1 | binding |  | 1 µM | 99% |
| O=C(Nc1c[nH]nc1C(=O)NC1CCNCC1)c1cc(F)cc(F)c1 | binding | competition with immobilised ligand | 1 µM | 100% |
| O=C(c1ccc(Nc2ncc(Cl)c(-c3cc4ccccc4s3)n2)cc1)N1CCC(N2CCCC2)CC1 | binding | competition with immobilised ligand | 1 µM | 81% |
| COc1ncc2cc3ccccc3nc2c1C#N | cell-free assay | competition with immobilised ligand | 5 µM | 94% |
| CN(CCCC(F)(F)F)c1nccc(-c2cnn3ncccc23)n1 | binding |  | 1 µM | 67% |
| CCN1CCN(Cc2ccc(C(=O)Nc3ccc(C)c(Oc4ccc5c(c4)CC(=O)N5)c3)cc2C(F)(F)F)CC1 | binding | competition with immobilised ligand | 1 µM | 100% |
| O=C(NCCCN1CCOCC1)c1ccc(Nc2ncc(Cl)c(-c3ccc(Cl)s3)n2)cc1 | binding | competition with immobilised ligand | 1 µM | 100% |
| CO[C@H]1CC[C@H](CNc2ccc(S(=O)(=O)NC(=O)c3ccc(N4CCN(CC5=C(c6ccc(Cl)cc6)CC(C)(C)CC5)CC4)cc3Oc3cnc4[nH]ccc4c3)cc2[N+](=O)[O-])CC1 | cell-free assay | competition with immobilised ligand | 1 µM | 100% |
| CN(C)c1nccc(-c2cnc3ncccn23)n1 | binding |  | 1 µM | 90% |
| C[C@H](NC(=O)c1cnc2n1[C@](C)(Cc1ccc(C#N)cc1)C(=O)N2c1cc(Cl)c(F)c(Cl)c1)C(=O)NC1(c2ccccn2)CC1 | cell-free assay | competition with immobilised ligand | 1 µM | 100% |
| C[C@@H]1CCN(c2nccc(-c3cnn4ncccc34)n2)C1 | binding |  | 1 µM | 91% |
| CN(C)CC#Cc1ccc(OCCCc2sc(N3CCc4cccc(C(=O)Nc5nc6ccccc6s5)c4C3)nc2C(=O)O)c(F)c1 | cell-free assay | competition with immobilised ligand | 1 µM | 100% |
| CC1CCCN1c1nccc(-c2cnn3ncccc23)n1 (centres unmarked) | binding |  | 1 µM | 99% |
| COc1ccc2c(c1)O[C@@H](c1ccc(OC)c(OC)c1)C[C@H]2NC(=O)C1(c2ccc3c(c2)OC(F)(F)O3)CC1 | cell-free assay | competition with immobilised ligand | 1 µM | 96% |
| O=C(c1ccc(Nc2ncc(Cl)c(-c3ccc(Cl)s3)n2)cc1)N1CCC(N2CCCC2)CC1 | binding | competition with immobilised ligand | 1 µM | 99% |
| CNC(=O)[C@@H]1CC[C@@H](n2c(-c3ccc4cnccc4c3)nc3ccc(C(=O)NCc4cccc(C(N)=O)c4)cc32)C1 | binding | competition with immobilised ligand | 1 µM | 100% |
